The source of these data is ChEMBL document CHEMBL4354843, “Structure-Based Design of a Potent and Selective Covalent Inhibitor for SRC Kinase That Targets a P-Loop Cysteine” (J Med Chem, 2020).

Test [1] has as its target Mitogen-activated protein kinase kinase kinase 10 (Homo sapiens) (UniProt Q02779). Kind of test: Binding affinity to wild-type human partial length MLK2 (V52 to W380 residues) expressed in bacterial expression system assessed as residual binding level at 1 uM by Kinomescan method relative to control.
Test [2] deals with Calcium/calmodulin-dependent protein kinase type 1G (Homo sapiens) (UniProt Q96NX5). Kind of test: Binding affinity to wild-type human partial length CAMK1G (M1 to A342 residues) expressed in bacterial expression system assessed as residual binding level at 1 uM by Kinomescan method relative to control.
Test [3] deals with Cyclin-dependent kinase 4 (Homo sapiens) (UniProt P11802). Description: Binding affinity to wild-type human full length CDK4 (M1 to E303 residues) expressed in mammalian expression system assessed as residual binding level at 1 uM by Kinomescan method relative to control. In short, it runs like this:
(§1)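 Active-site-directed KinomeScan competition binding panel covering 468 kinases, compound tested at 1 μM. Each readout is the kinase signal remaining with compound, expressed as a percentage of the DMSO control. […]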

In test [4] the target is Protein-tyrosine kinase 2-beta (Homo sapiens) (UniProt Q14289). Kind of test: Binding affinity to wild-type human full length PYK2 (M1 to E967 residues) expressed in bacterial expression system assessed as residual binding level at 1 uM by Kinomescan method relative to control. In short, it runs like this:
(§2)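 Active-site-directed competition binding panel (KinomeScan) covering 468 kinases. Test agent was screened at 1 μM. The read-out is the remaining kinase signal expressed relative to a DMSO control. Scores above 35%, taken as weak binding, were not reported.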

Test [5] concerns the target Serine/threonine-protein kinase pim-2 (Homo sapiens) (UniProt Q9P1W9). Description: Binding affinity to wild-type human partial length PIM2 (M1 to E291 residues) expressed in bacterial expression system assessed as residual binding level at 1 uM by Kinomescan method relative to control.
Test [6] relates to NCI-H1975. Kind of test: Antiproliferative activity against human NCI-H1975 cells assessed as reduction in cell viability incubated for 72 hrs by cell-titer glo assay. The settings on record: NCI-H1975, 72 h.
In test [7] the target is Ribosomal protein S6 kinase alpha-1 (Homo sapiens) (UniProt Q15418). Description: Binding affinity to wild-type human partial length C- terminal RSK1 kinase domain 2 (P360 to L681 residues) expressed in bacterial expression system assessed as residual binding level at 1 uM by Kinomescan method relative to control.
Test [8] addresses Dual specificity mitogen-activated protein kinase kinase 6 (Homo sapiens) (UniProt P52564). Description: Binding affinity to wild-type human partial length MEK6 (K36 to D334 residues) expressed in bacterial expression system assessed as residual binding level at 1 uM by Kinomescan method relative to control. In short, it runs like this: (§3)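 Active-site-directed competition binding panel of 468 kinases (KinomeScan), compound at 1 μM. The read-out is kinase remaining bound, given as a percentage of the DMSO control. […]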

Test [9] has as its target BDNF/NT-3 growth factors receptor (Homo sapiens) (UniProt Q16620). Kind of test: Binding affinity to wild-type human partial length TRKB (Q547 to G838 residues) expressed in mammalian expression system assessed as residual binding level at 1 uM by Kinomescan method relative to control.
The target of test [10] is Serine/threonine-protein kinase MRCK beta (Homo sapiens) (UniProt Q9Y5S2). Kind of test: Binding affinity to wild-type human partial length MRCKB (L56 to S417 residues) expressed in bacterial expression system assessed as residual binding level at 1 uM by Kinomescan method relative to control.
The target in test [11] is Mitogen-activated protein kinase kinase kinase 11 (Homo sapiens) (UniProt Q16584). Description: Binding affinity to wild-type human partial length MLK3 (I77 to W399 residues) expressed in bacterial expression system assessed as residual binding level at 1 uM by Kinomescan method relative to control.
In test [12] the target is Epithelial discoidin domain-containing receptor 1 (Homo sapiens) (UniProt Q08345). Kind of test: Binding affinity to wild-type human partial length DDR1 (R565 to V876 residues) expressed in bacterial expression system assessed as residual binding level at 1 uM by Kinomescan method relative to control. In short, it runs like this: as §3
For test [13], the target named is Casein kinase I isoform gamma-3 (Homo sapiens) (UniProt Q9Y6M4). Kind of test: Binding affinity to wild-type human full length CSNK1G3 (M1 to K447 residues) expressed in bacterial expression system assessed as residual binding level at 1 uM by Kinomescan method relative to control. In short, it runs like this:
as §1

Test [14] addresses Homeodomain-interacting protein kinase 3 (Homo sapiens) (UniProt Q9H422). Description: Binding affinity to wild-type human partial length HIPK3 (M153 to N562 residues) expressed in mammalian expression system assessed as residual binding level at 1 uM by Kinomescan method relative to control. In short, it runs like this:
as §3

In test [15] the target is Serine/threonine-protein kinase pim-1 (Homo sapiens) (UniProt P11309). Description: Binding affinity to wild-type human partial length PIM1 (A15 to K313 residues) expressed in bacterial expression system assessed as residual binding level at 1 uM by Kinomescan method relative to control.
In test [16] the target is Atypical kinase COQ8B, mitochondrial (Homo sapiens) (UniProt Q96D53). Kind of test: Binding affinity to wild-type human full length ADCK4 (M1 to S544 residues) expressed in bacterial expression system assessed as residual binding level at 1 uM by Kinomescan method relative to control. In short, it runs like this: as §1
Test [17] concerns the target Mitogen-activated protein kinase kinase kinase 20 (Homo sapiens) (UniProt Q9NYL2). Kind of test: Binding affinity to wild-type human partial length ZAK (M1 to L331 residues) expressed in bacterial expression system assessed as residual binding level at 1 uM by Kinomescan method relative to control. In short, it runs like this:
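Active site-directed competition binding panel (KinomeScan, 468 kinases). Test compound at 1 μM. Read-out is kinase binding remaining versus DMSO control, expressed as percent of control. Scores above 35% are treated as weak binding.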

In test [18] the test system is Epidermal growth factor receptor (Homo sapiens), P00533 [UNDEFINED MUTATION]. Description: Binding affinity to human partial length EGFR S752-I759del mutant expressed in bacterial expression system assessed as residual binding level at 1 uM by Kinomescan method relative to control. The procedure, abridged:
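KinomeScan active site-directed competition binding panel (468 kinases), compound tested at 1 μM. Result expressed as remaining kinase signal versus DMSO control (percent of control).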

In test [19] the target is Fibroblast growth factor receptor 2 (Homo sapiens) (UniProt P21802). Kind of test: Binding affinity to wild-type human partial length FGFR2 (D457 to E769 residues) expressed in bacterial expression system assessed as residual binding level at 1 uM by Kinomescan method relative to control.
Test [20] concerns the target Cyclin-dependent kinase 14 (Homo sapiens) (UniProt O94921). Description: Binding affinity to wild-type human full length PFTK1 (M1 to H451 residues) expressed in bacterial expression system assessed as residual binding level at 1 uM by Kinomescan method relative to control. In short, it runs like this:
as §2

The target in test [21] is Proto-oncogene tyrosine-protein kinase receptor Ret (Homo sapiens) (UniProt P07949). Description: Binding affinity to wild-type human partial length RET (E713 to D1014 residues) expressed in bacterial expression system assessed as residual binding level at 1 uM by Kinomescan method relative to control.

SMILES strings stand for the structures. pIC50: −log10 of the molar value.

`C=CC(=O)Nc1ccccc1Nc1nc(Nc2ccc(N3CCN(C)CC3)cc2)ncc1C(=O)Nc1c(C)cccc1Cl`: the Activity in [1] stood at 100%; in [2], 100%; in [3] it was 97%; in test [4], 100%; in test [5] it was 95%; in [7], 100%. Further, the Activity in [8] came out at 99%; in test [9], 100%; in test [10], 100%; in test [11] it was 100%; in test [12], 1.1%; in [13], 100%. Besides, the Activity was determined as 99% in [14]; 100% in [15]; 100% in test [16]; 98% in [17]; 92% in test [18]; 95% in test [19]. In addition, the Activity in test [20] and in [21] was 100% each time. Further, the negative-log IC50 (pIC50) in [6] was 6.52.
